{
  "source": "paper PMC6737205",
  "about": "(International Journal of Nanomedicine, 2019)",
  "set-up_in_all_cases": "species or system mouse",
  "conditions_in_all_cases": "S180 mice, oral, RGDV-gemcitabine 8.4 μmol/kg/day, gemcitabine 84 μmol/kg/day, every 3 days for 12 days, n=12",
  "key": {"In vivo serum BUN assay": {"assay": "In vivo serum BUN assay", "method_in_brief": "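BUN was measured by a kit immunoassay on serum from S180 tumour-bearing mice, with blood spun at 3000 rpm, 4°C, 10 mins. Serum was incubated with anti-BUN antibody and streptavidin-HRP at 37°C for 60 mins, then washed 5 times. Chromogen was added at 37°C for 15 mins in the dark, then stop solution. Read at 450 nm within 15 mins; BUN from a standard curve.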"}, "[1]": {"assay": "In vivo serum AST/GOT assay"}, "In vivo serum Cr assay": {"assay": "In vivo serum Cr assay", "method_in_brief": "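Creatinine was measured with an enzymatic kit on serum from S180 tumour-bearing mice, with blood spun at 1000 rpm, 4°C, 10 mins. Serum plus enzyme solution A was incubated at 37°C for 5 mins and read at 546 nm (A1). After a further 30 mins at 37°C, enzyme solution B was added, incubated 5 mins, and read again at 546 nm (A2). Cr was calculated from the two readings.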"}, "[2]": {"assay": "In vivo serum ALT/GPT assay", "method_in_brief": "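Serum came from male ICR mice bearing subcutaneous S180 tumours (1×10^7 cells, right armpit). Blood was taken 3 hrs after the last oral dose, with saline 10 mL/kg/day as vehicle, and spun at 1000 rpm, 4°C, 10 mins. Serum was incubated with kit matrix at 37°C for 30 mins, then dinitrophenylhydrazine at 37°C for 20 mins, then 0.4 M NaOH. Read at 510 nm; ALT from a standard curve.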"}},
  "data": [
    {"compound": "Nc1ccn([C@@H]2O[C@H](CO)[C@@H](O)C2(F)F)c(=O)n1", "note": "[gemcitabine]", "values": [
      {"measurement": "serum BUN compared with NS-treated mice", "setting": "In vivo serum BUN assay", "result": "significantly higher than those of NS-treated mice"},
      {"measurement": "serum AST/GOT compared with NS-treated mice", "setting": "[1]", "result": "significantly higher than those of NS-treated mice"},
      {"measurement": "serum Cr compared with NS-treated mice", "setting": "In vivo serum Cr assay", "result": "significantly higher than those of NS-treated mice"},
      {"measurement": "serum ALT/GPT compared with NS-treated mice", "setting": "[2]", "result": "significantly higher than those of NS-treated mice"}
    ]}
  ]
}
